GalR3 antagonist: human GalR3 antagonism; O60755; HEK293 GalR3-CNG cAMP membrane potential fluorescence; galR3 body fused to GalR1 C-terminus; inhibition, % at 3 µM; 0.44% of 360,000 active; AID 651719;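 active = inhibition above the screen-wide average plus 3 SD, cut at about 13% in these data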;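 note: forskolin and galanin both at EC90 stimulate the cells; cAMP rise reported by CNG channel membrane potential dye signal; 0% = forskolin plus galanin with DMSO and 100% = forskolin alone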
OX1R antag-1: antagonists of human orexin 1 receptor (OX1R) | OX1R-expressing cells, FRET antagonist read-out | inhibition, % at 6.6 µM | 1.8% of 330,000 active | AID 485270; in the data active = inhibition mostly above about 38%, no sharp cut-off; inactive = mostly below about 40%;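 note: 0% = agonist challenge alone and 100% = reference antagonist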
Target sequence (O43613 whole entry, looked up): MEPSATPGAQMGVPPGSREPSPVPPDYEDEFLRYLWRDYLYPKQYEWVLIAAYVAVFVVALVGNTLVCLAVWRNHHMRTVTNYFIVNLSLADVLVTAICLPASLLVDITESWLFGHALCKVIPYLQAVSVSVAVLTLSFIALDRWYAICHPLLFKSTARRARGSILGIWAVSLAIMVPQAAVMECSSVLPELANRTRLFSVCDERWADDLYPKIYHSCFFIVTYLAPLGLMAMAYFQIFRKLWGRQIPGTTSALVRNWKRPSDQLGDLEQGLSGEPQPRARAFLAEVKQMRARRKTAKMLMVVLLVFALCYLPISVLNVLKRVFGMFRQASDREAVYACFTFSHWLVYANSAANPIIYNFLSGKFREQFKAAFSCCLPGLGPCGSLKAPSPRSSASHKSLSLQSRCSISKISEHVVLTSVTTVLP
OX1R antag-2: human HCRTR1 antagonism | 0.43% of 330,000 active | O43613 | inhibition, % at 5 µM | AID 434989 | CHO/OX1R cells, Fluo-8 calcium fluorescence, orexin A;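 active = inhibition above its plate's threshold, mean inhibition of all tested compounds on the plate plus 3 SD, cut at about 37% in these data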;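 note: 0% = orexin A challenge wells and 100% = SB-334867-A antagonist wells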
CHO parental Ca: counter-screen: ATP calcium response change in parental CHO cells; parental CHO-K1, ATP-induced calcium, Fluo-8 fluorescence; inhibition, % at 5.6 µM; 0.63% of 330,000 active;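 active = inhibition above that plate's mean sample inhibition plus 3 SD, cut at about 26% in these data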;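 note: 0% = ATP-challenged DMSO wells and 100% = DMSO wells without ATP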
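Material: parental CHO cells / Compound: single nominal dose of 5.6 µM per compound / Signal: Fluo-8 fluorescence / Replicates: singlicate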
GPR7 antag: antagonists of human GPR7 (neuropeptides B/W receptor 1); AID 1861; GPR7-expressing cells, fluorescence antagonist assay; inhibition, % at 4.4 µM; 1.1% of 290,000 active; in the data active = inhibition above about 16%, passing the limit was not always enough;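 note: cells stimulated with the agonist NPW; 0% = agonist with vehicle and 100% = vehicle without agonist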
An asterisk follows results filed as active; nt = no result given. An excerpt weighted towards active compounds, which were near 3.1% of everything screened.

SMILES	GalR3 antagonist	OX1R antag-1	OX1R antag-2	CHO parental Ca	GPR7 antag
CCOC(=O)N1CCN(C(=O)CSCC(=O)Nc2nc(-c3ccc(-c4ccccc4)cc3)cs2)CC1	nt	47.9*	52.8*	90.8*	-5.8
O=S(=O)(c1ccccc1)N(CC1CO1)c1ccccc1 (centres undefined)	-3.7	21.9	-4.9	8.0	7.0
CCN(CC)C(=O)c1ccc(S(=O)(=O)N2CCC(c3nc4ccccc4s3)CC2)cc1	-10.1	37.4*	35.0	13.6	-11.0
CCn1c2ccccc2c2cc(NC(=O)CSc3nnc(-c4ccc(OC)c(OC)c4)n3N)ccc21	-5.0	73.9*	8.6	-31.9	-9.5
C/C(Cn1nnc([N+](=O)[O-])n1)=N\NC(=O)c1ccccc1	-0.5	31.9*	1.8	-16.8	-10.9
O=S(=O)(N1CCCCC1)n1nnc2cc3ccccc3cc21	-8.5	nt	nt	nt	nt
Nc1c(C(=O)NCc2ccccc2)nnn1Cc1ccccc1	4.0	17.1	-7.0	-1.2	-7.5
O=C(CN1CCCCC1)Nc1nnc(-c2ccc([N+](=O)[O-])cc2)s1	-2.5	58.0*	-8.0	-2.6	3.0
Cc1cc2cc(C(c3nnnn3Cc3ccccc3)N3CCc4ccccc43)c(=O)[nH]c2cc1C (centres undefined)	1.6	46.3*	7.5	-28.1	-5.1
CCOC(=O)c1cnc(-n2nc(C)cc2C)nc1NC1CCCC1	-5.6	14.5	59.2*	42.8*	12.5
CS(=O)c1ccccc1COC(=O)Nc1ccc(Cl)cc1 (centres undefined)	1.7	3.1	-29.7	-16.7	3.3
CCC(CC)c1nnc(NC(=O)c2ccc3ccccc3n2)s1	0.8	49.5*	-3.0	-19.5	-2.1
O=[N+]([O-])c1cc(/C=N/NC(=S)Nc2ccccc2Cl)ccc1Cl	-8.2	52.3	0.1	-18.1	29.6*
CCN1CCN(C(=O)c2ccc3c(c2)S(=O)(=O)c2ccccc2C3=O)CC1	-3.2	60.2*	-0.1	-15.2	-11.8
CC1CCCC(NCC(O)COC(c2ccc(F)cc2)c2ccc(F)cc2)C1C (centres undefined)	-12.6	-1.7	-5.8	7.0	56.5*
N/C(Cc1ccc(Cl)c(Cl)c1)=N\OC(=O)c1cccs1	-5.8	3.8	-12.2	-4.0	20.3*
O=[N+]([O-])c1ccc2c(c1)C(O)n1nc(-c3ccc(Cl)cc3Cl)nc1S2 (centres undefined)	-0.7	15.7	-9.4	-9.4	0.0
COc1ccc(CC(=O)OCc2cc3ccc(C)cc3[nH]c2=O)cc1	-2.7	11.1	-24.5	-12.8	-10.5
CCN(CC(=O)Nc1ccccc1C(F)(F)F)C(=O)CCc1nc2sc3c(c2c(=O)[nH]1)CCCC3	-4.0	42.1*	-6.5	-12.8	nt
CC(C)CN(C(=O)COC(=O)c1ccccc1NCc1ccco1)c1c(N)n(Cc2ccccc2)c(=O)[nH]c1=O	-5.8	75.3*	13.2	-18.8	nt
C=CCn1c(SCC(N)=O)nnc1-c1cccc(Br)c1	-1.1	9.7	-4.5	-15.0	-5.8
COC(=O)[C@@]12C[C@@H](CC(=O)N3CCSCC3)C(=O)N(Cc3ccco3)C1=CCC(C)(C)C2	1.9	nt	nt	nt	nt
COC(=O)[C@H]1C[C@H](OC(=O)NCc2ccco2)[C@@]2(O)CN(S(=O)(=O)c3ccc(C)cc3)CC2[C@H]1C(=O)OC (some centres undefined)	-5.0	nt	nt	nt	nt
COC(=O)c1ccc(N2C(=O)CC(N3CCN(c4ccccc4)CC3)C2=O)cc1 (centres undefined)	-1.3	29.7	-17.3	-6.0	19.0*
Cc1cc(N2CCNC[C@@H]2C)ccc1N1CCS(=O)(=O)CC1	-7.1	nt	nt	nt	nt
SMILES	GalR3 antagonist	OX1R antag-1	OX1R antag-2	CHO parental Ca	GPR7 antag
O=C(NN=C1c2ccccc2-c2ccccc21)c1ccccc1Br	-5.7	48.9*	24.1	-20.0	6.1
Cc1oc2c(c1C(=O)N1CCC(C)CC1)C(=O)c1ccccc1C2=O	3.1	66.7*	-31.4	-21.1	-5.3
CCOC(=O)[C@]12CCCC=C1N(Cc1ccccc1)C(=O)[C@H](CC(=O)NCC1CCCCC1)C2	-7.3	nt	nt	nt	nt
O=C(c1ccccn1)N(Cc1ccco1)C1(C(=O)Nc2ccc(Br)cc2)CCCCC1	-7.1	nt	nt	nt	nt
C[C@H](CO)N1C[C@H](C)[C@H](CN(C)Cc2ccccc2)Oc2ncc(Br)cc2C1=O	-5.5	nt	nt	nt	nt
Cc1ccc(NC(=O)CCSc2nnnn2-c2ccc3c(c2)OCO3)cc1C	-0.9	70.6*	-18.9	-7.7	-15.0
COC(=O)C1=C(C)N(Cc2ccc(C(F)(F)F)cc2)C(=NCc2ccc(C(F)(F)F)cc2)NC1c1cccc(F)c1 (centres undefined)	-5.3	nt	nt	nt	nt
COc1ccc(CNCc2cc3c(cc2[N+](=O)[O-])OCO3)cc1	-9.7	43.8*	-14.2	-17.6	7.5
COc1cc(/C=N/n2c(C)nnc2C)cc(OC)c1OC	-0.3	-0.1	-1.5	-14.3	-12.5
CCOc1ccc(N)c(SSc2cc(OCC)ccc2N)c1	1.2	5.5	24.1	46.6*	8.5
Cc1ccc(NC(=O)c2ccccc2)cc1	-1.7	24.1	-29.0	-13.4	-0.4
CCOC(=O)c1c(C)[nH]c(C(=O)COC(=O)c2ccc(N3CCCC3=O)cc2)c1C	-1.0	9.1	-23.9	-8.1	-6.8
COC(=O)c1cccc(S(=O)(=O)N(Cc2ccco2)Cc2cc3cc(OC)c(OC)cc3[nH]c2=O)c1	-4.5	23.3	-22.8	-19.0	-8.8
O=[N+]([O-])c1ccc(N2CCN(C(=S)NC3CCCCC3)CC2)cc1	-4.9	63.8	48.8*	32.6*	-0.9
C[C@@H]1CN([C@@H](C)CO)C(=O)c2cc(Br)cnc2O[C@H]1CN(C)Cc1ccccc1C(=O)O	-6.0	nt	nt	nt	nt
CCCc1[nH]nc2c1C(c1cc(OC)cc(OC)c1)C(C#N)=C(N)O2 (centres undefined)	-5.9	4.7	-22.3	-15.5	5.2
COC(=O)c1ccccc1-c1ccc(/C=N/NC(=O)c2cc3ccccc3o2)o1	-11.8	36.5	-21.8	-15.2	0.8
O=C(Nc1ccc2c(c1)OCO2)c1cc2n(n1)C(C(F)(F)F)CC(c1ccccc1)N2 (centres undefined)	-6.2	11.9	-6.9	19.6	-14.4
Oc1ccc2ccccc2c1/C=N/Nc1ccccc1	-0.2	-1.2	0.2	0.7	-3.5
O=C(C(=O)N1CCN(S(=O)(=O)c2ccc(F)cc2)CC1)c1cccc(C(F)(F)F)c1	-6.9	nt	nt	nt	nt
O=C(Nc1nccs1)c1ccc2nccnc2c1	1.9	46.1*	-4.2	-17.5	4.6
CC(CC(=O)Nc1ncc([N+](=O)[O-])s1)c1ccccc1 (centres undefined)	4.3	35.3*	-11.5	3.9	8.6
CCOC(=O)N1CCN(C(=O)C[C@H]2C[C@@]3(C(=O)OC)C(=C[C@H](COCc4ccccc4)O[C@@H]3C)N(Cc3ccc4c(c3)OCO4)C2=O)CC1	-4.7	nt	nt	nt	nt
CCCN(CCC)S(=O)(=O)c1ccc(Cl)c([N+](=O)[O-])c1	-14.4	35.9	-25.9	-15.1	42.5*
Nc1ncnc2c1ncn2[C@H]1C[C@H](O)[C@@H](CO)O1	-0.8	16.6	-11.5	-9.6	-2.7
CSc1nnc(-c2cc(Br)ccc2N=Cc2c(C)[nH]n(-c3ccccc3)c2=O)c(=O)[nH]1	-2.5	48.2*	-21.0	4.5	-8.0
COc1ccc(C(=O)/C(=C\c2ccco2)N2C=CC=CC2=C(C#N)C#N)cc1	nt	66.2*	30.7	25.7	47.1*
O=C(Nc1nnc(C(F)(F)F)s1)c1ccc(Br)s1	-4.2	49.1*	7.3	26.5*	5.5
CC(=O)Nc1cc(-c2ccc(CO)cc2)cn2c(-c3ccc(F)cc3)cnc12	-7.2	nt	nt	nt	nt

Assay outcomes deposited in PubChem by The Scripps Research Institute Molecular Screening Center.
